This is an account of results in ChEMBL document CHEMBL4229356, “Synthesis and antikinetoplastid evaluation of bis(benzyl)spermidine derivatives” (Eur J Med Chem, 2018).

In data set [1] the test system is Leishmania donovani. Nature of the data set: Antiparasitic activity against Leishmania donovani LV9 axenic intramacrophage amastigotes infected in mouse RAW264.7 cells incubated for 48 hrs by Sybr Green 1 dye based fluorescence assay. The format is functional, organism-based. The conditions noted are these: LV9, RAW264.7, 48 h. In a few lines:
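RAW 264.7 cells at 2.10⁴/well were infected 24 h with axenic amastigotes at a 16:1 parasite to macrophage ratio, then extracellular parasites were removed. Cells were treated 48 h with two-fold dilutions from 100 µM. They were then lysed (freeze-thaw, proteinase K, 55 °C overnight) and total DNA read by SYBR Green I fluorescence against untreated infected cells. Result given as IC50.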

For data set [2], the target named is T1, Trypanothione reductase (Trypanosoma brucei brucei, UniProt P39051). Nature of the data set: Inhibition of Trypanosoma brucei trypanothione reductase using TS2 as substrate in presence of NADPH by spectrophotometric method.
Data set [3] in a line: Selectivity index, ratio of CC50 for mouse RAW264.7 cells to IC50 for Trypanosoma brucei gambiense FeoITMAP/1893. The format is toxicity. The conditions noted are these: read-out: Ratio CC50/IC50.
Data set [4] concerns Trypanosoma brucei gambiense. Nature of the data set: Trypanocidal activity against Trypanosoma brucei gambiense FeoITMAP/1893 after 72 hrs by resazurin dye based assay. The conditions noted are these: FeoITMAP/1893, 72 h. The format is functional, organism-based. An outline of the steps:
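T. b. gambiense Feo was grown in supplemented IMDM with 10% FBS. Cells at 4.10⁴/mL were exposed 72 h at 37 °C, 5% CO2 in the dark to two-fold dilutions. Resazurin (450 µM solution) was added for 6 h and read at OD570/OD600. Result given as IC50; pentamidine was the reference.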

Data set [5] concerns Leishmania donovani. The data set can be described thus: Antiparasitic activity against Leishmania donovani amastigotes.
Data set [6] has as its system Leishmania donovani. Nature of the data set: Antiparasitic activity against Leishmania donovani LV9 axenic amastigotes incubated for 72 hrs by resazurin dye based assay. The data set is classed as functional, organism-based. As to conditions: LV9, 72 h. In a few lines:
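LV9 axenic amastigotes were derived from promastigotes in M-199 at pH 5.5, 37 °C, 5% CO2, and used in log phase. Cells at 10⁶/mL were exposed 72 h to two-fold dilutions from 100 to 0.02 μM. Resazurin was then added for 24 h in the dark and read at OD570/OD600. IC50 is relative to excipient-only controls; miltefosine was the reference.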
For orientation: Resazurin is reduced to fluorescent resorufin, in cell work by metabolically active cells.

Data set [7] can be described thus: Cytotoxicity against mouse RAW264.7 cells assessed as reduction in cell viability after 48 hrs by resazurin assay. The format is cell-based. An outline of the steps:
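RAW 264.7 macrophages at 2.10⁴/well were preincubated 24 h, then exposed 48 h at 37 °C, 5% CO2 to two-fold dilutions in DMEM. Resazurin was added for 4 h in the dark and read at OD570/OD600. Result given as CC50.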

The target in data set [8] is Trypanothione reductase (Trypanosoma brucei brucei) (UniProt P39051). Nature of the data set: Inhibition of Trypanosoma brucei trypanothione reductase at 40 uM using 40 uM TS2 as substrate in presence of NADPH by spectrophotometric method relative to control. An outline of the steps: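 Recombinant T. brucei TryR (5-10 mU) in 40 mM Hepes, 1 mM EDTA, pH 7.5, with 100 μM NADPH, 5% DMSO, at 25 °C. Inhibitor was fixed at 40 μM; TS2 at 100 or 40 μM started the reaction. NADPH consumption was followed at 340 nm and % inhibition taken against DMSO-matched controls. Run in triplicate, mean ± SD.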

The target in data set [9] is T1, Trypanothione reductase. The data set can be described thus: Mixed-type inhibition of Trypanosoma brucei trypanothione reductase assessed as enzyme-inhibitor-substrate complex using varying levels of TS2 as substrate in presence of NADPH by Lineweaver-Burk plot analysis. An outline of the steps: (§1)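 TryR assay in Hepes/EDTA buffer pH 7.5 with 100 μM NADPH at 25 °C, started with TS2 and read at 340 nm. Inhibition type was assigned from a Lineweaver-Burk plot.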

In data set [10] the target is T1, Trypanothione reductase. The data set can be described thus: Mixed-type inhibition of Trypanosoma brucei trypanothione reductase assessed as enzyme-inhibitor complex using varying levels of TS2 as substrate in presence of NADPH by Lineweaver-Burk plot analysis. In a few lines:
as §1

Data set [11] can be described thus: Stability in human plasma by HPLC analysis. The format is ADME, cell-free. As to conditions: read-out: Stability. In a few lines:
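Human plasma was diluted 10-fold in PBS and incubated with 1 mM compound solutions for 0, 2 and 12 h at 37 °C. Samples were quenched with ice-cold acetonitrile, centrifuged, filtered and analysed by C18 reversed-phase HPLC at 25 °C.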

For data set [12], the system named is Mus musculus. Nature of the data set: Toxicity in Swiss mouse assessed as death at 100 mg/kg, ip administered as single dose measured up to 30 days. As to conditions: in vivo, 720 h. The data set is classed as organism-based. In a few lines:
(§2)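 Swiss mice infected ip with 10,000 T. b. brucei CMP trypanosomes, randomly grouped (six per batch), then given one ip dose of 100 or 10 mg/kg; controls received pentamidine, melarsamine or excipient. Parasitemia followed at days 2, 3, 4 and 30; deaths recorded by day post-treatment; efficacy as mean survival time minus that of excipient-treated controls (days ± SD).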

Data set [13] can be described thus: Stability in human liver S9 fraction at 0.1 to 1 mM up to 12 hrs in absence of NADPH. The format is ADME, subcellular. The conditions noted are these: s9, 12 h, 1000 µM. An outline of the steps:
(§3)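 Pooled human liver S9 was diluted 20-fold in PBS (1 mg/ml protein). Compound solutions of 100 μM and 1 mM were incubated 0 and 12 h at 37 °C, with or without 1 mM NADPH.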

Data set [14] deals with Leishmania donovani. The data set can be described thus: Antileishmanial activity against Leishmania donovani infected in Balb/c mouse at 2 mg/kg/day, ip for 5 consecutive days. The format is functional, organism-based. An outline of the steps: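 Balb/c mice infected with L. donovani; 2 mg/kg/day given intraperitoneally on five consecutive days, total 10 mg/kg.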
Data set [15] deals with Mus musculus. Nature of the data set: Toxicity in Swiss mouse assessed as death at 10 mg/kg, ip administered as single dose measured up to 30 days. The data set is classed as organism-based. The conditions noted are these: in vivo, 720 h. In a few lines:
as §2

The subject of data set [16] is Trypanosoma brucei brucei. Nature of the data set: Antitrypanosomal activity against Trypanosoma brucei brucei CMP infected in Swiss mouse assessed as change in mean survival time at 10 mg/kg, ip administered as single dose measured up to 30 days. The format is functional. In a few lines: as §2
Data set [17] in a line: Stability in human liver S9 fraction at 0.1 to 1 mM up to 12 hrs in presence of NADPH. The conditions noted are these: s9, 12 h, 1000 µM. The data set is classed as ADME, subcellular. An outline of the steps:
as §3

The subject of data set [18] is Trypanosoma brucei brucei. The data set can be described thus: Antitrypanosomal activity against Trypanosoma brucei brucei CMP infected in Swiss mouse assessed as change in mean survival time at 100 mg/kg, ip administered as single dose measured up to 30 days. The data set is classed as functional. An outline of the steps: as §2
The nature of data set [19]: Selectivity index, ratio of CC50 for mouse RAW264.7 cells to IC50 for Leishmania donovani LV9 axenic amastigotes incubated for 72 hrs by resazurin dye based assay. The data set is classed as toxicity. As to conditions: read-out: Ratio CC50/IC50.

The structures appear in SMILES notation. Activity calls are given as the source filed them. No cut-off for these calls is given here.

T1 sequence (P39051 whole entry): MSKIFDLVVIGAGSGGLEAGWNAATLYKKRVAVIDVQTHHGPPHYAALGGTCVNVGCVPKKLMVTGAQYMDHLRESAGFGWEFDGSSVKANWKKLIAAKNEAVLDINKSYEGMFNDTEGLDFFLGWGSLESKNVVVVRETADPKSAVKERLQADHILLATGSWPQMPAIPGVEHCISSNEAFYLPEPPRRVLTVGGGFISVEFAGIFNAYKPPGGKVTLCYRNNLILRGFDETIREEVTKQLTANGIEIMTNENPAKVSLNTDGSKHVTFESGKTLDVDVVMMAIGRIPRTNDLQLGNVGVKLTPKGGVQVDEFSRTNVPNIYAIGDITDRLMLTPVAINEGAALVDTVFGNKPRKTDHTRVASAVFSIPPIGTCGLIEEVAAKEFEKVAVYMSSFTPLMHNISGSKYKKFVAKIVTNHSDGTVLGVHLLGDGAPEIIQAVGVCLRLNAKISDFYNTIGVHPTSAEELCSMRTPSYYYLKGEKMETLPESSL
Sequence of Trypanothione reductase (Trypanosoma brucei brucei) (P39051 whole entry, looked up): as the sequence (P39051 whole entry) above

On to `NCCCCNCCCN(Cc1ccccc1)Cc1ccccc1`, for which the half-inhibitory concentration (IC50) was 27.4 µM in the data set on Leishmania donovani [1]; 8.8 µM on Trypanothione reductase [2]; 8.8 µM in data set [4]; 25 µM with Leishmania donovani [5]; more than 100 µM in the data set with Leishmania donovani [6]. Further, the selectivity ratio in data set [3] came to 2. In addition, in data set [7], the half-maximal cytotoxic concentration (CC50) at 48 h amounted to 17.7 µM. Besides, the inhibition in [8] was more than 50%. Moreover, the Ki on Trypanothione reductase [9] is 20 µM; on Trypanothione reductase [10], 7.5 µM. Besides, the half-life in [11] is more than 12 h.

With `NC1CCC(NCCCN(Cc2ccc(F)cc2)Cc2ccc(F)cc2)CC1` (stereo unspecified), the Activity result in the data set on Mus musculus [12] is “Toxic”; in the data set with Mus musculus [15], “Non-Toxic”. Also, the Stability result in data set [13] and in data set [17] was “Stable” throughout. Besides, the result with Leishmania donovani [14] was inactive. Moreover, the half-maximal inhibitory concentration (IC50) was 12.4 µM with Leishmania donovani [1], 0.4 µM in data set [4] and 44.4 µM in the data set on Leishmania donovani [6]. In [3], the selectivity ratio was 11. Further, the Survival in [16] was 0 days; in [18], -2.3 days. For the same compound, in data set [7], the cytotoxic concentration (CC50) at 48 h was determined as 4.4 µM. For the same compound, the half-life in data set [11] is more than 12 h.

With `NCCCCNCCCN(Cc1ccc(OCc2ccccc2)cc1)Cc1ccc(OCc2ccccc2)cc1`, the IC50 in the data set on Leishmania donovani [1] was more than 100 µM; in data set [4] it was 35.5 µM; with Leishmania donovani [5], more than 3.9 µM; with Leishmania donovani [6], 72.2 µM. The selectivity ratio in data set [3] is more than 2.8. In data set [19], the selectivity ratio at 72 h was more than 1.4. Besides, in data set [7], the CC50 at 48 h was more than 100 µM.

The term IC50 denotes the midpoint of a concentration-inhibition curve. By CC50 is commonly meant the concentration that lowers cell viability or growth by half. As usually defined, the inhibition is the percentage by which the read-out fell short of the control. By Ki is commonly meant a measure of affinity in units of concentration, obtained from inhibition or displacement.
